Laboratory results published in ChEMBL document CHEMBL1142014, “Synthesis and activity of 4,5-diarylimidazoles as human CB1 receptor inverse agonists” (Bioorg Med Chem Lett, 2005).

Key:
Cannabinoid receptor 1 [1] = molecular target: T1, Cannabinoid receptor 1 (Homo sapiens, UniProt P21554); assay: biochemical; format: cell-based, CHO
[2] = (§1) Brain-to-plasma ratio after 4 hrs in rat; format: ADME
Procedure, shortened: (§2)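 Male Sprague-Dawley rats given 1.0 mg/kg iv by tail vein, formulated at 1 mg/mL in TWEEN 80:EtOH:water (10:23:67). Sampled at 0.25, 1, 2 and 4 h (n = 3 per time point). Plasma and brain levels measured by LC–MS/MS and expressed as the brain/plasma ratio.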

Cannabinoid receptor 1 [3] = molecular target: T1, Cannabinoid receptor 1; assay: Effective concentration against human recombinant cannabinoid receptor type 1 expressed in Chinese Hamster Ovary (CHO) cells; format: cell-based
Procedure, shortened: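 Functional assay on recombinant human CB1 receptor expressed in CHO cells, run in the presence of forskolin.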

[4] = Plasma clearance in rat; format: ADME, organism-based; settings: read-out: Clp
Procedure, shortened: (§3)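 Male Sprague–Dawley rats dosed 1.0 mg/kg iv via an implanted cannula (n = 1 or 2) and 2.0 mg/kg po by gavage (n = 3). Both doses were formulated at 1 mg/mL in TWEEN 80:EtOH:water (10:23:67). Plasma drug levels were measured by LC–MS/MS after protein precipitation, and PK parameters were derived. AUC was normalised to dose.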

[5] = Brain-to-plasma ratio after 0.25 hrs in rat; format: ADME
Procedure, shortened: as §2

[6] = Normalised area under the concentration time curve in rat; format: ADME
Procedure, shortened: as §3

[7] = Brain-to-plasma ratio after 1 hr in rat; format: ADME
Procedure, shortened: as §2

[8] = Brain-to-plasma ratio after 2 hrs in rat; format: ADME
Procedure, shortened: as §2

[9] = Volume distribution at steady state in rat; format: ADME, organism-based; settings: in vivo, read-out: Vdss
Procedure, shortened: as §3

[10] = Oral bioavailability in rat; format: ADME, organism-based; settings: in vivo
Procedure, shortened: as §3

[11] = Half life in rat; format: ADME; settings: in vivo
Procedure, shortened: as §3

[12] = as §1; format: ADME, cell-free; settings: read-out: B/P
Procedure, shortened: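 Male Sprague-Dawley rats were given 1.0 mg/kg iv via the tail vein, formulated at 1 mg/mL in TWEEN 80:EtOH:water (10:23:67). Three rats were used at each time point (0.25, 1, 2 and 4 h). Brain and plasma concentrations were measured by LC–MS/MS, and the brain-to-plasma ratio was taken at each time.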

T1 sequence (P21554 whole entry): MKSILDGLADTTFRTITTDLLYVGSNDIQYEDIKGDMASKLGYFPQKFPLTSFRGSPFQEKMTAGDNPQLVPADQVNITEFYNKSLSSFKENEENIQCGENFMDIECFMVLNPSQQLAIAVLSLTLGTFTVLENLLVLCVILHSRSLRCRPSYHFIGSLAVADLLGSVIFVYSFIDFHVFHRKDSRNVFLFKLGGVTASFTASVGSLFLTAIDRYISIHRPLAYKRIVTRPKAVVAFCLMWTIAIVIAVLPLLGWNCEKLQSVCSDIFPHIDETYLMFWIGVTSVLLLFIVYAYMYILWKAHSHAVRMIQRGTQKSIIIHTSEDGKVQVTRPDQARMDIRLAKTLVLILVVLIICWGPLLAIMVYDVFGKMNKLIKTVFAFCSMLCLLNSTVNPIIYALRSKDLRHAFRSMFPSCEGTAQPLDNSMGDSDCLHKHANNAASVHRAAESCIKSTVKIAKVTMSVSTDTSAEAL

SMILES | IC50 (Cannabinoid receptor 1 [1]) [µM] | also measured
O=C(NC1CCCCC1)c1nc(-c2ccc(Cl)cc2)c(-c2ccc(Cl)cc2)o1 | 0.5 | –
Cn1c(C(=O)NC2CCCCC2)nc(-c2ccc(Cl)cc2Cl)c1-c1ccc(Cl)cc1 | 0.004 | Kp at 4 h [2]: 2.6; EC50 (Cannabinoid receptor 1 [3]): 0.018 µM; clearance [4]: 1.2 L/h/kg; Kp at 0.25 h [5]: 0.8; AUC nom [6]: 1.8 µM·kg·h/mg; Kp at 1 h [7]: 2.1; Kp at 2 h [8]: 1.3; Vd [9]: 1.9 L/kg; bioavailability [10]: 30%; half-life [11]: 1.9 h
CCn1c(C(=O)NC2CCCCC2)nc(-c2ccc(Cl)cc2Cl)c1-c1ccc(Cl)cc1 | 0.0041 | –
Cn1c(C(=O)NN2CCCCC2)nc(-c2ccc(Cl)cc2Cl)c1-c1ccc(Cl)cc1Cl | 0.016 | –
Cn1c(C(=O)NN2CCCCC2)nc(-c2ccc(Cl)cc2)c1-c1ccc(Cl)cc1Cl | 0.19 | –
CCCCCCNC(=O)c1nc(-c2ccc(Cl)cc2)c(-c2ccc(Cl)cc2)n1C | 0.54 | –
Cn1c(C(=O)N2CCCCC2)nc(-c2ccc(Cl)cc2)c1-c1ccc(Cl)cc1 | 1.1 | –
Cn1c(C(=O)NC2CCCCCC2)nc(-c2ccc(Cl)cc2Cl)c1-c1ccc(Cl)cc1 | 0.008 | –
O=C(NC1CCCCC1)c1nc(-c2ccc(Cl)cc2Cl)c(-c2ccc(Cl)cc2Cl)o1 | 0.07 | –
Cc1ccc(-c2nc(C(=O)NC3CCCCC3)n(C)c2-c2ccc(C)cc2)cc1 | 0.9 | –
O=C(NN1CCCCC1)c1nc(-c2ccc(Cl)cc2)c(-c2ccc(Cl)cc2Cl)o1 | 0.47 | –
O=C(NC1CCCCC1)c1nc(-c2ccc(Cl)cc2)c(-c2ccc(Cl)cc2Cl)o1 | 1 | –
CN(C(=O)c1nc(-c2ccc(Cl)cc2Cl)c(-c2ccc(Cl)cc2)n1C)C1CCCCC1 | 0.07 | –
Cn1c(C(=O)NC(C)(C)C)nc(-c2ccc(Cl)cc2)c1-c1ccc(Cl)cc1 | 0.9 | –
O=C(NN1CCCCC1)c1nc(-c2ccc(Cl)cc2Cl)c(-c2ccc(Cl)cc2Cl)o1 | 0.2 | –
O=C(NN1CCCCC1)c1nc(-c2ccc(Cl)cc2Cl)c(-c2ccc(Cl)cc2)o1 | 0.26 | –
O=C(NC1CCCCC1)c1nc(-c2ccc(Cl)cc2Cl)c(-c2ccc(Cl)cc2)o1 | 0.08 | –
O=C(NN1CCCCC1)c1nc(-c2ccc(Cl)cc2)c(-c2ccc(Cl)cc2)[nH]1 | 6 | –
Cn1c(C(=O)NN2CCCCC2)nc(-c2ccccc2)c1-c1ccccc1 | 1.9 | –
Cn1c(C(=O)NC2CCCC2)nc(-c2ccc(Cl)cc2Cl)c1-c1ccc(Cl)cc1 | 0.017 | –
Cn1c(C(=O)NC2CCCCC2)nc(-c2ccc(Cl)cc2Cl)c1-c1ccc(Cl)cc1Cl | 0.0052 | –
Cn1c(C(=O)NN2CCCCC2)nc(-c2ccc(Cl)cc2)c1-c1ccc(Cl)cc1 | 0.26 | EC50 (Cannabinoid receptor 1 [3]): 0.1 µM
Cn1c(C(=O)N2CCCCC2)nc(-c2ccccc2)c1-c1ccccc1 | 19 | –
Cn1c(C(=O)Nc2ccccc2)nc(-c2ccc(Cl)cc2Cl)c1-c1ccc(Cl)cc1 | 0.06 | –
Cn1c(C(=O)NC2CCCCC2)nc(-c2ccc(Cl)cc2)c1-c1ccc(Cl)cc1 | 0.45 | EC50 (Cannabinoid receptor 1 [3]): 0.5 µM
Cn1c(C(=O)NC2CCCCC2)nc(-c2ccc(Cl)cc2)c1-c1ccc(Cl)cc1Cl | 0.046 | –
Cn1c(C(=O)NN2CCCCC2)nc(-c2ccc(Cl)cc2Cl)c1-c1ccc(Cl)cc1 | 0.0061 | Kp at 4 h [12]: 3.4; EC50 (Cannabinoid receptor 1 [3]): 0.005 µM; clearance [4]: 1.68 L/h/kg; Kp at 0.25 h [5]: 3; AUC nom [6]: 1.3 µM·kg·h/mg; Kp at 1 h [7]: 3.6; Kp at 2 h [8]: 2.9; Vd [9]: 3.7 L/kg; bioavailability [10]: 50%; half-life [11]: 2.4 h
